This note sets out measurements from ChEMBL document CHEMBL2150890, “Antioxidant properties of Mannich bases” (Bioorg Med Chem Lett, 2012).

Data set [1] has as its system Radical scavenging activity. Nature of the data set: Antioxidant activity of the compound assessed as DPPH radical scavenging activity. It counts as functional. In outline:
(§1)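 Scavenging of the DPPH radical read by absorbance at 520 nm. % scavenging = (A_blank − A_sample)/A_blank × 100. Scavenging also followed at 0.5, 1, 2, 4, 6, 12 and 24 h. Three independent experiments, mean ± SD, one-way ANOVA.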

Data set [2] has as its system Radical scavenging activity. Nature of the data set: Antioxidant activity of the compound assessed as DPPH radical scavenging activity at 50 uM. It is filed as functional. Summed up:
as §1
(In general: Loss of DPPH colour is used to gauge radical scavenging.)

The nature of data set [3]: Antioxidant activity of the compound in phosphate buffer at pH 6.6 assessed as potassium ferric cyanide ion reducing activity at 6.25 to 100 uM after 20 mins. It is filed as functional. More on the design: scale not given: the % may be the effect or the level left. Summed up: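 Ferricyanide reducing power: sample in 0.2 M phosphate buffer, pH 6.6, incubated with 1% w/v potassium ferricyanide at 50 °C for 20 min. Reducing effect expressed relative to vitamin C; three independent experiments, mean ± SD.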

A short description of data set [4]: Antioxidant activity of the compound assessed as phosphate/Mo5 complex formation at 6.25 to 100 uM after 90 mins. It counts as functional. In outline: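 Phosphomolybdenum method: compound incubated with 0.6 M H2SO4, 28 mM sodium phosphate and 4 mM ammonium molybdate at 95 °C for 90 min. After cooling to room temperature, absorbance read at 695 nm against a blank. Result expressed as vitamin C equivalent; three independent experiments, mean ± SD.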

For data set [5], the system named is RAW264.7. Nature of the data set: Cytotoxicity against mouse RAW264.7 cells up to 100 uM after 24 hrs by MTT assay. It counts as cell-based. As to conditions: raw264.7, 24 h. In outline: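 RAW 264.7 cells (DMEM, 10% FBS, 2 mM glutamine, penicillin/streptomycin; 37 °C, 5% CO2) seeded at 1 × 10^4 cells/well. After 24 h, treated with a range of compound concentrations for 24 h. MTT (1 mg/mL) added for 4 h, formazan dissolved in DMSO, absorbance read at 540 nm.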

Data set [6] has as its system RAW264.7. Nature of the data set: Antioxidant activity in mouse RAW264.7 cells assessed as inhibition of H2O2-induced intracellular ROS formation after 30 mins in dark prior to H2O2 challenge measured after 30 mins post H2O2 challenge by H2DCF-DA based flow cytometry. It counts as functional, cell-based. In outline: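 RAW 264.7 cells grown in DMEM/10% FBS at 37 °C, 5% CO2. Loaded with 20 µM H2DCF-DA in HBSS for 30 min, then compound (50 and 100 µM) in HBSS for 30 min at 37 °C in the dark. H2O2 challenge for 30 min, cells scraped and filtered, flow cytometry at 488 nm excitation. Geometric mean fluorescence reported; three independent experiments, mean ± SD.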
A general note: A flow cytometer gives signals particle by particle.

The nature of data set [7]: Ratio of alpha-tocopherol IC50 to compound IC50 for antioxidant activity of the compound assessed as DPPH radical scavenging activity.

Calls of active or inactive are those of the source. The rule behind the calls is not given here.

`Cc1c(C)c2c(c(C)c1O)CC[C@@](C)(CCC[C@H](C)CCC[C@H](C)CCCC(C)C)O2` [ALPHA-TOCOPHEROL]: the IC50 in data set [1] was determined as 59 µM. In data set [2], the result was Active.
Take `O=C1O[C@H]([C@@H](O)CO)C(O)=C1O`: the result in data set [3] and in data set [2] was Active.
Turning to `COc1cc(/C=C/C(=O)CC(=O)/C=C/c2ccc(O)c(OC)c2)ccc1O` [CURCUMIN], the IC50 in data set [1] worked out at 35.1 µM.
Still for that read-out and setting: the result for `Oc1ccccc1O` [CATECHOL] reads 36 µM.
For `O=C1[C@@H]2CCC[C@@H]1[C@H](c1ccc(O)c(O)c1)N[C@@H]2c1ccc(O)c(O)c1`, in data set [1], the IC50 amounted to 26.1 µM. The Activity in data set [4] was 62.3%; in the data set with RAW264.7 [5], “Non-toxic”; in data set [3], 163%; in data set [2] it was 80%. Also, the inhibition entry with RAW264.7 [6] was “Dose-dependent effect”. Also, the Ratio IC50 in data set [7] turned out to be 1.
In the case of `COc1cc([C@H]2N[C@@H](c3ccc(O)c(OC)c3)[C@H]3CCC[C@H]2C3=O)ccc1O`, the Activity in data set [4] came to 56.8%; in data set [3], 116%; in data set [2] it was 80%.

By IC50 is commonly meant the concentration at which inhibition is half-maximal.
